Measurements as given in ChEMBL document CHEMBL1155213, “Solvent free synthesis of 1,5-disubstituted tetrazoles derived from Baylis Hillman acetates as potential TNF-alpha inhibitors” (2009).

How the values were obtained:
Blood [1] = experiment: Inhibition of LPS-induced TNFalpha production in human whole blood at 10 uM treated 1 hr before LPS challenge measured after 5 hrs by ELISA; type: functional
Method in brief: (§1)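 Whole blood aliquots preincubated 1 h at 37 °C with test compound (10 or 100 μM solution) or DMSO vehicle, then stimulated with LPS in PBS (final 1 ng/ml). Incubated a further 5 h at 37 °C, stopped on ice 10 min. Plasma separated by centrifugation (3000 rpm, 10 min, 4 °C), stored at −70 °C. Plasma TNF-α quantified by ELISA.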

Blood [2] = experiment: Inhibition of LPS-induced TNFalpha production in human whole blood at 100 uM treated 1 hr before LPS challenge measured after 5 hrs by ELISA; type: functional; method in brief: as §1

Row | Structure (SMILES) | inhibition at 10 µM (Blood [1]) [%] | inhibition at 100 µM (Blood [2]) [%]
1 | COC(=O)/C(=C/c1ccc(OC)cc1)Cn1nnnc1-c1ccncc1 | 8.6 | 12.9
2 | COC(=O)/C(=C/c1ccccc1)Cn1nnnc1-c1ccccc1 | 14.6 | 35.1
3 | COC(=O)/C(=C/c1ccccc1)Cn1nnnc1-c1ccncc1 | 18.2 | 67
4 | COC(=O)/C(=C/c1ccc(OC)cc1)Cn1nnnc1-c1cccnc1 | 5.4 | 30.2
5 | COC(=O)/C(=C/c1ccc(OC)cc1)Cn1nnnc1-c1ccccc1 | 22.2 | 46.3
